# ChEMBL document CHEMBL4130438, “6,7-Seco-ent-Kauranoids Derived from Oridonin as Potential Anticancer Agents” (J Nat Prod, 2017)
# Active and inactive are the calls of the source. The calls are words filed in the database; no cut-off is given here.
# What was measured:
# MCF7 [1] = experiment: Cell cycle arrest in human MCF7 cells assessed as accumulation at G2/M phase after 48 hrs by propidium iodide staining based flow cytometry; assay type: functional
# MGC-803 = experiment: Antiproliferative activity against human MGC803 cells after 72 hrs by MTT assay; assay type: functional, cell-based; conditions: MGC-803, 72 h
# Procedure, shortened: (§1)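 Cells pre-incubated 24 h at 37 °C, 5% CO2 in 96-well plates, then exposed to a range of compound concentrations (DMSO ≤0.25%) for 72 h. Viable cells read by MTT colour at 570 nm. Performed in quadruplicate, repeated three times. IC50 reported as means ± SD, n = 3.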
# MCF7 [2] = experiment: Antiproliferative activity against human MCF7 cells after 72 hrs by MTT assay; assay type: functional, cell-based; conditions: MCF7, 72 h; procedure, shortened: as §1
# K562 = experiment: Antiproliferative activity against human K562 cells after 72 hrs by MTT assay; assay type: functional, cell-based; conditions: K562, 72 h; procedure, shortened: as §1
# Homo sapiens = species: Homo sapiens; experiment: Antiproliferative activity against human KB/CP4 cells after 48 hrs by MTT assay; assay type: functional, cell-based
# MCF7 [3] = experiment: Cell cycle arrest in human MCF7 cells assessed as accumulation at G1 phase at 0.25 uM after 48 hrs by propidium iodide staining based flow cytometry (reference value: 70.27%); assay type: functional
# MCF7 [4] = experiment: Cell cycle arrest in human MCF7 cells assessed as accumulation at G2/M phase at 0.25 uM after 48 hrs by propidium iodide staining based flow cytometry (reference value: 12.72%); assay type: functional
# MCF7 [5] = experiment: Cell cycle arrest in human MCF7 cells assessed as accumulation at G1 phase at 0.50 uM after 48 hrs by propidium iodide staining based flow cytometry (reference value: 70.27%); assay type: functional
# MCF7 [6] = experiment: Cell cycle arrest in human MCF7 cells assessed as accumulation at S phase at 1 uM after 48 hrs by propidium iodide staining based flow cytometry (reference value: 17.01%); assay type: functional
# MCF7 [7] = experiment: Cell cycle arrest in human MCF7 cells assessed as accumulation at S phase at 2 uM after 48 hrs by propidium iodide staining based flow cytometry (reference value: 17.01%); assay type: functional
# MCF7 [8] = experiment: Cytotoxicity against human MCF7 cells assessed as decrease in cell viability after 24 hrs by LDH release assay; assay type: functional, cell-based
# Procedure, shortened: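 MCF-7 and Bel-7402 cells seeded at ~5 × 10^3 per well for 24 h, then exposed to compounds. LDH released into the medium measured with CytoTox-ONE reagent (10 min, ambient temperature) followed by stop solution. Fluorescence read at ex 560/em 590 nm.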
# MCF7 [9] = experiment: Inhibition of colony formation in human MCF7 cells up to 600 nM incubated for 24 hrs followed by removal of media measured after 10 days by crystal violet staining based microscopy; assay type: functional, cell-based
# Procedure, shortened: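 300 MCF-7 cells per well plated and incubated overnight, then exposed for 24 h to graded concentrations in DMSO (DMSO-only control). Medium removed and cells grown 10 days. Fixed in methanol 15 min, stained with 0.1% crystal violet 15 min; colonies of >50 cells counted. At least three independent experiments.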
# MCF7 [10] = experiment: Induction of apoptosis in human MCF7 cells assessed as viable cells at 0.25 uM after 24 hrs by Annexin-V FITC/propidium iodide staining based flow cytometry (reference value: 97.5%); assay type: functional; conditions: MCF7, 24 h, read-out: Activity
# MCF7 [11] = experiment: Induction of apoptosis in human MCF7 cells assessed as early apoptotic cells at 0.25 uM after 24 hrs by Annexin-V FITC/propidium iodide staining based flow cytometry (reference value: 1.60%); assay type: functional
# MCF7 [12] = experiment: Induction of apoptosis in human MCF7 cells assessed as late apoptotic cells at 0.25 uM after 24 hrs by Annexin-V FITC/propidium iodide staining based flow cytometry (reference value: 0.290%); assay type: functional
# MCF7 [13] = experiment: Induction of apoptosis in human MCF7 cells assessed as viable cells at 0.50 uM after 24 hrs by Annexin-V FITC/propidium iodide staining based flow cytometry (reference value: 97.5%); assay type: functional; conditions: MCF7, 24 h, read-out: Activity
# MCF7 [14] = experiment: Induction of apoptosis in human MCF7 cells assessed as late apoptotic cells at 0.50 uM after 24 hrs by Annexin-V FITC/propidium iodide staining based flow cytometry (reference value: 0.290%); assay type: functional
# MCF7 [15] = experiment: Induction of apoptosis in human MCF7 cells assessed as necrotic cells at 0.50 uM after 24 hrs by Annexin-V FITC/propidium iodide staining based flow cytometry (reference value: 0.610%); assay type: functional
# MCF7 [16] = experiment: Induction of apoptosis in human MCF7 cells assessed as viable cells at 1 uM after 24 hrs by Annexin-V FITC/propidium iodide staining based flow cytometry (reference value: 97.5%); assay type: functional; conditions: MCF7, 24 h, read-out: Activity
# MCF7 [17] = experiment: Induction of apoptosis in human MCF7 cells assessed as late apoptotic cells at 1 uM after 24 hrs by Annexin-V FITC/propidium iodide staining based flow cytometry (reference value: 0.290%); assay type: functional
# MCF7 [18] = experiment: Induction of apoptosis in human MCF7 cells assessed as late apoptotic cells at 2 uM after 24 hrs by Annexin-V FITC/propidium iodide staining based flow cytometry (reference value: 0.290%); assay type: functional
# MCF7 [19] = experiment: Induction of apoptosis in human MCF7 cells assessed as necrotic cells at 2 uM after 24 hrs by Annexin-V FITC/propidium iodide staining based flow cytometry (reference value: 0.610%); assay type: functional
# MCF7 [20] = experiment: Induction of apoptosis in human MCF7 cells assessed as increase in caspase 3 expression level after 48 hrs by Western blot analysis; assay type: functional, cell-based
# MCF7 [21] = experiment: Induction of apoptosis in human MCF7 cells assessed as increase in ERK phosphorylation after 48 hrs by Western blot analysis; assay type: functional, cell-based
# MCF7 [22] = experiment: Induction of apoptosis in human MCF7 cells assessed as decrease in Bcl2 expression level after 48 hrs by Western blot analysis; assay type: functional, cell-based
# Procedure, shortened: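 MCF-7 cells treated 48 h with 0, 0.5, 1.0, 2.0 or 4.0 μM, then lysed on ice. 20 μg protein per lane run on 8–12% SDS-PAGE and transferred to PVDF. Probed overnight at 4 °C for caspase-3, pro-caspase-3, Bax, Bcl-2, p-ERK and p53, with fluorescent secondary antibodies. Densities normalised to β-actin; three independent experiments.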
# H22 = experiment: Antitumor activity against […] cells xenografted in ICR mouse assessed as inhibition of tumor volume at 20 mg/kg, iv qd administered for 14 consecutive days measured every 2 days relative to control; assay type: functional; conditions: 14 days
# Procedure, shortened: (§2)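 Male ICR mice, five weeks old, implanted s.c. in the right flank with 1 × 10^6 H22 cells. After 7 days, randomised into groups of eight. Given i.v. once daily for 14 days, 10 or 20 mg/kg in 10% DMF/2% poloxamer/88% saline; negative controls received 0.9% saline i.v., positive control 20 mg/kg oridonin. Body weight and tumour volume (L × W²/2) recorded every 2 days. Tumours excised and weighed at sacrifice; inhibition (%) = (1 − treated/control mean tumour weight) × 100.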
# Mus musculus = experiment: Toxicity in ICR mouse xenografted with […] cells assessed as effect on body weight loss at 10 to 20 mg/kg, iv qd administered for 14 consecutive days; assay type: organism-based; conditions: in vivo; procedure, shortened: as §2
compound,measurement,setting,value
C=C1C(=O)[C@@]23C(=O)OC[C@]4(C=CCC(C)(C)[C@H]4C=O)[C@@H]2CC[C@@H]1[C@H]3OC(=O)c1ccc(F)cc1,Activity,MCF7 [1],Dose-dependent effect
same,IC50,MGC-803,2200 nM
same,IC50,MCF7 [2],680 nM
same,IC50,K562,690 nM
same,Activity,Homo sapiens,Active
same,Activity,MCF7 [3],67.64%
same,Activity,MCF7 [4],14.06%
same,Activity,MCF7 [5],64.82%
same,Activity,MCF7 [6],15.43%
same,Activity,MCF7 [7],17.71%
same,Activity,MCF7 [8],inactive
same,inhibition,MCF7 [9],Active
same,viability at 0.25 µM,MCF7 [10],87.2%
same,Activity,MCF7 [11],6.67%
same,Activity,MCF7 [12],5.51%
same,viability at 0.5 µM,MCF7 [13],81.7%
same,Activity,MCF7 [14],7.68%
same,Activity,MCF7 [15],0.901%
same,viability at 1 µM,MCF7 [16],72%
same,Activity,MCF7 [17],15.9%
same,Activity,MCF7 [18],24.7%
same,Activity,MCF7 [19],2.74%
same,Activity,MCF7 [20],Dose-dependent effect
same,Activity,MCF7 [21],Dose-dependent effect
same,Activity,MCF7 [22],Dose-dependent effect
same,inhibition in vivo at 20 mg/kg,H22,52.5%
same,Activity,Mus musculus,Non-Toxic
